Experimental data published in ChEMBL document CHEMBL4396943, “The tetrahydroxanthone-dimer phomoxanthone A is a strong inducer of apoptosis in cisplatin-resistant solid cancer cells” (Bioorg Med Chem, 2019).
Activity calls are given as the source filed them. The rule behind the calls is not given here.

Legend:
MDA-MB-231 [1] = assay: Antiproliferative activity against human MDA-MB-231 cells assessed as reduction in cell viability incubated for 72 hrs by MTT assay; assay type: functional, cell-based; conditions: MDA-MB-231, 72 h
Method in brief: (§1)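 Cells seeded overnight in 96-well plates, then exposed to increasing concentrations (compound dissolved in DMSO, diluted in medium) for the stated time. MTT (5 mg/ml in PBS) added for 15 min, formazan dissolved in DMSO, absorbance read at 544 nm minus 690 nm background. IC50 = concentration giving 50% signal decrease. At least three independent experiments in triplicate.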

J82 [2] = assay: Induction of apoptosis in human J82 cells assessed as depolarization of mitochondrial membrane potential at 5 to 10 uM incubated for 2 hrs by hoechst 33342 staining based fluorescence microscopy; assay type: functional
Method in brief: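 J82 cells treated 2 h with PXA, then labelled 20 min with TMRE plus Hoechst 33342. ΔΨm read by high-content fluorescence imaging. Untreated medium and 20 µM CCCP served as controls.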

J82 [3] = assay: Cell cycle arrest in cisplatin resistant human J82 cells assessed as accumulation at G1 phase at 5 uM incubated for 24 hrs by propidium iodide staining based flow cytometry (reference value: 78.1%); assay type: functional
Method in brief: (§2)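 After 24 h exposure, cells washed in ice-cold PBS. About 2 million cells fixed in cold 70% ethanol at −20 °C for at least 24 h. Stained with 0.1% Triton X-100, 200 µg/ml RNase A and 20 µg/ml propidium iodide in PBS, 15 min at 37 °C in the dark. DNA content read by flow cytometry with doublet discrimination. Medium as untreated control, paclitaxel as G2/M control. Three independent experiments.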

A2780 [4] = assay: Induction of apoptosis in human A2780 cells assessed as accumulation in subG1 phase at 1 uM incubated for 24 hrs by propidium iodide staining based flow cytometry (reference value: 10%); assay type: functional
Method in brief: (§3)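 Cells plated in 24-well plates (about 100,000/well) for one day, then treated 24 h. Where used, caspase inhibitor Q-VD-OPh (20 µM) was added 1 h before. Cells lysed in hypotonic buffer (0.1% sodium citrate, 0.1% Triton X-100, 100 µg/ml propidium iodide) overnight at 4 °C in the dark. Sub-G1 fraction read by flow cytometry. Medium control, cisplatin positive control.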

A2780 [5] = assay: Induction of apoptosis in human A2780 cells assessed as accumulation in subG1 phase incubated for 24 hrs by propidium iodide staining based flow cytometry (reference value: 10%); assay type: functional; method in brief: as §3
J82 [6] = assay: Cell cycle arrest in human J82 cells assessed as accumulation at G1 phase at 1 uM incubated for 24 hrs by propidium iodide staining based flow cytometry (reference value: 69.6%); assay type: functional; method in brief: as §2
A2780cisR [7] = assay: Induction of apoptosis in human A2780cisR cells assessed as plasma membrane damage at 1 to 10 uM incubated for 24 hrs by propidium iodide staining based flow cytometry; assay type: functional, cell-based
Method in brief: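 Cells exposed to PXA for 24 h, trypsinised, pelleted at 4 °C, stained with 100 µg/ml propidium iodide, diluted in sheath fluid and read by flow cytometry. Positive control was 0.2% Triton X-100 (20 min). Three experiments, mean ± SEM.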

A2780cisR [8] = assay: Antiproliferative activity against human A2780cisR cells assessed as reduction in cell viability incubated for 48 hrs by MTT assay; assay type: functional, cell-based; method in brief: as §1
J82 [9] = assay: Cell cycle arrest in cisplatin resistant human J82 cells assessed as accumulation at G1 phase at 1 uM incubated for 24 hrs by propidium iodide staining based flow cytometry (reference value: 78.1%); assay type: functional; method in brief: as §2
J82 [10] = assay: Induction of apoptosis in human J82 cells assessed as depolarization of mitochondrial membrane potential incubated for 1 hr by TMRE staining based flow cytometry; assay type: functional, cell-based
Method in brief: (§4)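 Cells seeded overnight; complete medium swapped for FBS-free medium just before treatment to avoid TMRE ester cleavage. Exposure to PXA for 1 h, 2 h or 24 h. TMRE staining 20 min, cells collected by trypsinisation, ΔΨm read by flow cytometry. Medium served as negative control, 20 µM CCCP as positive control. Mean ± SEM reported.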

A2780 [11] = assay: Induction of apoptosis in human A2780 cells assessed as depolarization of mitochondrial membrane potential at 1 uM incubated for 1 hr by TMRE staining based flow cytometry; assay type: functional
Method in brief: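 Cells seeded overnight; medium switched to FBS-free just before treatment to avoid TMRE ester cleavage. Exposure 1 h, 2 h or 24 h, then TMRE staining for 20 min. Cells trypsinized, centrifuged at 4 °C and read by flow cytometry. Medium as negative control, 20 µM CCCP as positive control. […]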

A2780 [12] = assay: Induction of apoptosis in human A2780 cells assessed as increase in activation of caspase 3/7 at 10 uM incubated for 24 hrs by hoechst 33342 staining based fluorescence microscopy (reference value: 1.4%); assay type: functional
A2780 [13] = assay: Cell cycle arrest in human A2780 cells assessed as accumulation at G1 phase at 5 uM incubated for 24 hrs by propidium iodide staining based flow cytometry (reference value: 61.8%); assay type: functional; method in brief: as §2
A2780cisR [14] = assay: Induction of apoptosis in human A2780cisR cells assessed as depolarization of mitochondrial membrane potential after 24 hrs by TMRE staining based flow cytometry; assay type: functional, cell-based; method in brief: as §4
MDA-MB-231 [15] = assay: Antiproliferative activity against cisplatin-resistant human MDA-MB-231 cells assessed as reduction in cell viability incubated for 72 hrs by MTT assay; assay type: functional, cell-based; conditions: MDA-MB-231, 72 h; method in brief: as §1
A2780cisR [16] = assay: Induction of apoptosis in human A2780cisR cells assessed as depolarization of mitochondrial membrane potential incubated for 2 hrs by TMRE staining based flow cytometry; assay type: functional, cell-based; method in brief: as §4
A2780 [17] = assay: Induction of apoptosis in human A2780 cells assessed as increase in intracellular calcium level at 10 to 30 uM incubated for 30 mins in presence of 1 mM extracellular calcium by fluorimetry; assay type: functional, cell-based
Method in brief: (§5)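 Cells seeded in 96-well plates overnight, washed twice with Krebs-HEPES buffer, loaded 1 h at 37 °C in the dark with Oregon Green BAPTA-1 AM (final 3 µM) and Pluronic F-127. Buffer replaced, PXA added, fluorescence at 544 nm recorded for 30 min, with or without 1 mM extracellular Ca2+. Three experiments, mean ± SEM.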

J82 [18] = assay: Cell cycle arrest in human J82 cells assessed as accumulation at G1 phase at 10 uM incubated for 24 hrs by propidium iodide staining based flow cytometry (reference value: 69.6%); assay type: functional; method in brief: as §2
J82 [19] = assay: Induction of apoptosis in cisplatin resistant human J82 cells assessed as increase in activation of caspase 3/7 at 30 uM incubated for 24 hrs by hoechst 33342 staining based fluorescence microscopy (reference value: 0.5%); assay type: functional
A2780cisR [20] = assay: Cell cycle arrest in human A2780cisR cells assessed as accumulation at G1 phase at 1 uM incubated for 24 hrs by propidium iodide staining based flow cytometry (reference value: 68.7%); assay type: functional; method in brief: as §2
J82 [21] = assay: Induction of apoptosis in human J82 cells assessed as nuclear condensation by measuring reduced size and increased intensity of nuclei at 50 uM incubated for 24 hrs by hoechst 33342 staining based fluorescence microscopy; assay type: functional, cell-based
A2780cisR [22] = assay: Induction of apoptosis in human A2780cisR cells assessed as increase in intracellular calcium level at 1 to 30 uM incubated for 30 mins by fluorimetry; assay type: functional, cell-based; method in brief: as §5

Q: `CC(=O)OC[C@]12Oc3c(-c4ccc(O)c5c4O[C@@]4(COC(C)=O)C(=C(O)C[C@@H](C)[C@H]4OC(C)=O)C5=O)ccc(O)c3C(=O)C1=C(O)C[C@@H](C)[C@H]2OC(C)=O` [PHOMOXANTHONE A] was tested. Which IC50 (MDA-MB-231 [1]) did it give?
A: 3.7 µM

Q: What about the Activity (J82 [2]) of the same compound?
A: 100%

Q: What about the Activity (J82 [3]) of the same compound?
A: 79.3%

Q: And the Activity (A2780 [4])?
A: 42%

Q: And the Activity (A2780 [5])?
A: 70%

Q: And the Activity (J82 [6])?
A: 65%

Q: And the Activity (A2780cisR [7])?
A: inactive

Q: And the IC50 (A2780cisR [8]; read-out: IC50)?
A: 1.18 µM

Q: And the IC50 (A2780cisR [8]; read-out: pIC50 (converted))?
A: 1.17 µM

Q: What about the Activity (J82 [9]) of the same compound?
A: 76.3%

Q: What about the Activity (J82 [10]) of the same compound?
A: Dose-dependent effect

Q: What about the IC50 (J82 [10]; J82, 1 h) of the same compound?
A: 3.75 µM

Q: And the Activity (A2780 [11])?
A: 73%

Q: What about the Activity (A2780 [12]) of the same compound?
A: 83%

Q: What about the Activity (A2780 [13]) of the same compound?
A: 75.9%

Q: And the Activity (A2780cisR [14])?
A: Dose-dependent effect

Q: And the IC50 (MDA-MB-231 [15])?
A: 4.37 µM

Q: What about the Activity (A2780cisR [16]) of the same compound?
A: Dose-dependent effect

Q: What about the IC50 (A2780cisR [16]) of the same compound?
A: 0.86 µM

Q: And the Activity (A2780 [17])?
A: Active

Q: What about the Activity (J82 [18]) of the same compound?
A: 70.9%

Q: And the Activity (J82 [19])?
A: 90%

Q: What about the Activity (A2780cisR [20]) of the same compound?
A: 72.7%

Q: What about the Activity (J82 [21]) of the same compound?
A: Active

Q: What about the Activity (A2780cisR [22]) of the same compound?
A: Active
